In ChEMBL document CHEMBL2046390, “Carnosine analogues containing NO-donor substructures: synthesis, physico-chemical characterization and preliminary pharmacological profile” (Eur J Med Chem, 2012):
Calls of active or inactive are those of the source. The rule behind the calls is not given here.

Key:
[1] = Half life in human serum at 0.5 mM by RP-HPLC analysis; type: ADME, cell-free
Method in brief: (§1)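 A 10 mM aqueous stock was added to human serum preheated to 37 °C, giving 0.5 mM final, then incubated at 37 ± 0.5 °C. Aliquots were deproteinized with acetonitrile/0.1% TFA, centrifuged, filtered and analysed by RP-HPLC on C18 with diode-array detection, using methanol/20 mM sodium acetate pH 4.5–5 mM SDS mobile phase.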

[2] = system: Thoracic aorta; test: Vasodilator activity in Wistar rat endothelium-denuded thoracic aorta assessed as inhibition of L-phenylephrine-induced contraction; type: functional, tissue-based
Method in brief: (§2)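 Rat aortic strips equilibrated 90 min, then contracted with 1 μM L-phenylephrine. Cumulative concentration-response curves were run at the plateau, with isometric recording. EC50 is the concentration giving 50% relaxation, mean of at least 5 determinations. ODQ 1 μM was added 5 min before contraction in a separate series.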

[3] = system: Rattus norvegicus; test: Protection against hypoxia-induced brain damage in Wistar rat ischemia-reperfusion injury model assessed as reduction of cerebral infarct volume at 1 g/kg, iv administered at beginning of reperfusion and again after 6 hrs measured 24 hrs after reperfusion; type: functional, organism-based
Method in brief: (§3)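 Male Wistar rats, 210–230 g, anaesthetised with Zoletil and kept at 37 °C, underwent 30 min carotid occlusion then 24 h reperfusion; n = 5 per group. Compounds in 5% DMSO given i.v. at reperfusion onset and again after 6 h. Infarct volume from 2-mm coronal brain slices stained with 2% TTC, 37 °C, 30 min. Serum TNF-α by ELISA (pg/mL); means ± SEM.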

[4] = system: Rattus norvegicus; test: Reduction of ischemia-reperfusion-induced TNFalpha level increase in Wistar rat serum at 1 g/kg, iv by ELISA; type: functional, organism-based; method in brief: as §3
[5] = system: Serum; test: Metabolic stability of the compound in human serum at 0.5 mM after 3 hrs by RP-HPLC analysis; type: ADME, cell-free; details: 500 µM; method in brief: as §1
[6] = Antioxidant activity against CuSO4-induced LDL oxidation measured per mg of LDL product assessed as propagation rate of the oxidation at 100 uM by spectrophotometric analysis; type: functional
Method in brief: (§4)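 Human LDL isolated by ultracentrifugation (density 1.019-1.063 g/mL), EDTA removed by desalting, diluted in 10 mM phosphate buffer pH 7.4 to 50 μg protein/mL; compound 100 μM final. Oxidation started with 2.5 μM CuSO4 at 37 °C; conjugated dienes followed at 234 nm. Lag phase versus control; propagation rate from ΔA234 over time using ε234 = 29500 M-1 cm-1.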

[7] = system: Thoracic aorta; test: Vasodilator activity in Wistar rat endothelium-denuded thoracic aorta assessed as inhibition of L-phenylephrine-induced contraction at 1 mM; type: functional; method in brief: as §2
[8] = system: Thoracic aorta; test: Vasodilator activity in Wistar rat endothelium-denuded thoracic aorta assessed as inhibition of L-phenylephrine-induced contraction in presence of ODQ; type: functional, tissue-based; method in brief: as §2
[9] = Lipophilicity, log D of the compound at pH 7.4 by shake-flask method; type: physicochemical; details: buffer
Method in brief: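 Shake-flask partition between n-octanol and phosphate buffer pH 7.4 (ionic strength 0.15 M KCl), phases presaturated 4 h. Compound about 0.1 mM in the aqueous phase; shaken about 20 min, centrifuged, aqueous concentration read by UV at 230 nm. At least 6 determinations per compound.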

[10] = Antioxidant activity assessed as (E)-4-hydroxy-trans-2,3-nonenal scavenging activity in phosphate buffer at pH 7.4 at 1 mM after 24 hrs by reverse-phase HPLC analysis relative to control; type: functional
Method in brief: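 HNE 50 μM incubated with compound 1 mM in 1 mM phosphate buffer pH 7.4 at 37 °C for up to 24 h. Remaining HNE measured directly by reverse-phase HPLC. Scavenging % = 100 − (HNE left with scavenger / HNE left in control × 100).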

[11] = Antioxidant activity against CuSO4-induced LDL oxidation assessed as delta-lag time at 100 uM by spectrophotometric analysis; type: functional; method in brief: as §4
[12] = Binding affinity to Cu2+ assessed as formation of compound-cu2+ complex formation by pH-metric technique; type: physicochemical
Method in brief: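 Compound and CuCl2, equimolar at 1 mM in water, acidified to pH 1.8 with 0.5 N HCl, then titrated with 0.5 N KOH to pH 12.2. Run under nitrogen at 25.0 ± 0.1 °C, ionic strength 0.15 M KCl, at least three titrations. Formation constants fitted from pH-metric data.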

[13] = system: Rattus norvegicus; test: Protection against hypoxia-induced brain damage in Wistar rat ischemia-reperfusion injury model assessed as reduction of cerebral infarct volume at 500 mg/kg, iv administered at beginning of reperfusion and again after 6 hrs measured 24 hrs after reperfusion; type: functional, organism-based; parameters: dose 500 mg/kg; method in brief: as §3
[14] = system: Rattus norvegicus; test: Reduction of ischemia-reperfusion-induced TNFalpha level increase in Wistar rat serum at 500 mg/kg, iv by ELISA; type: functional, organism-based; parameters: dose 500 mg/kg; method in brief: as §3

Row | half-life at 500 µM [1] [min] | Stability [5] | logD [9] | Activity [12] | EC50 [2] [µM] | Compound | Activity [2] | Activity [3] | Activity [4] | Activity [6] [nmol/min] | inhibition at 1000 µM [7] [%] | Activity [8] | Activity [10] [%] | TIME [11] [h] | Activity [13] | Activity [14]
1 | 5 |  |  |  |  | NCCC(=O)N[C@@H](Cc1cnc[nH]1)C(=O)O [CARNOSINE] |  |  |  |  |  |  |  |  |  | 
2 |  |  |  |  |  | NCCC(=O)N[C@@H](Cc1c[nH]cn1)C(=O)O | Dose-dependent effect | Active | inactive |  |  |  |  |  |  | 
3 |  | Stable | -2.43 | Active |  | NCCC(=O)N[C@@H](Cc1c[nH]cn1)C(=O)NCCCO[N+](=O)[O-] | Dose-dependent effect |  |  | 3.9 | 46 | inactive | 75.4 | 1.5 |  | 
4 |  | Stable | -2.19 | Active | 70 | NCCC(=O)N[C@@H](Cc1c[nH]cn1)C(=O)NC[C@H](CO[N+](=O)[O-])O[N+](=O)[O-] | Dose-dependent effect |  |  | 5.8 |  | inactive | 77.6 | 1.47 | Active | Active
5 |  | Stable | -2.33 | Active | 169 | NCCC(=O)N[C@@H](Cc1c[nH]cn1)C(=O)NC[C@@H](CO[N+](=O)[O-])O[N+](=O)[O-] | Dose-dependent effect |  |  | 5.8 |  | inactive | 67.2 | 1.25 |  | 
6 |  | Stable |  |  |  | CCCNC(=O)[C@H](Cc1c[nH]cn1)NC(=O)CCN |  |  |  |  |  |  |  |  | Active | inactive
7 |  | Stable | -1.15 |  |  | CCCOc1ccc(CNC(=O)[C@H](Cc2c[nH]cn2)NC(=O)CCN)cc1 |  |  |  | 9.5 |  |  | 73.3 | 1.07 |  | 
8 |  | Stable | -1.01 |  | 3 | NCCC(=O)N[C@@H](Cc1c[nH]cn1)C(=O)NCc1ccc(OCCCO[N+](=O)[O-])cc1 | Dose-dependent effect |  |  | 6.3 |  | inactive | 74.3 | 1.17 |  | 
